Measurements from ChEMBL document CHEMBL1137378, “Antibacterial agent discovery using thymidylate synthase biolibrary screening” (J Med Chem, 2006).
≈ marks a conversion by molar mass, not a printed value.

Key:
Thymidylate synthase [1] = biological target: T1, Thymidylate synthase (Cryptococcus neoformans var. neoformans B-3501A, UniProt P0CS13); experiment: Inhibition of Cryptococcus neoformans thymidylate synthase
T1 sequence (P0CS13 whole entry): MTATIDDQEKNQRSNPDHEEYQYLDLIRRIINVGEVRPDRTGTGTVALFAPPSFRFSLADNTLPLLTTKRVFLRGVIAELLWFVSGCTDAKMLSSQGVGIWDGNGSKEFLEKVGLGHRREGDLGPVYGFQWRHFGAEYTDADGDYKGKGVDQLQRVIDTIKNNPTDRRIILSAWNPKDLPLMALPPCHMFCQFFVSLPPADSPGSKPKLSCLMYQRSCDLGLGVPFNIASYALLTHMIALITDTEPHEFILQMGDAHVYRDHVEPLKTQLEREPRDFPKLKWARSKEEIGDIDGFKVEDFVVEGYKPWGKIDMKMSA

Dihydrofolate reductase = biological target: T2, Dihydrofolate reductase (Homo sapiens, UniProt P00374); experiment: Inhibition of human dihydrofolate reductase
T2 sequence (P00374 whole entry): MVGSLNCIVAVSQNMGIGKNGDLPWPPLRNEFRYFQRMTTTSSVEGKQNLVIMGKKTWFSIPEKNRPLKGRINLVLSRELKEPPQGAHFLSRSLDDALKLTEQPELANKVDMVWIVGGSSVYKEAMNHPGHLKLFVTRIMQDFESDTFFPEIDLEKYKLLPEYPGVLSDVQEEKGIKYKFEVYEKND
Outline: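 Purified human DHFR assayed spectrophotometrically at 25 °C by the fall in A340 on DHF reduction. Ki from steady-state kinetics.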

Thymidylate synthase [2] = biological target: T3, Thymidylate synthase (Lactobacillus casei, UniProt P00469); experiment: Inhibition of Lactobacillus casei thymidylate synthase; parameters: species or system Lacticaseibacillus casei
T3 sequence (P00469 whole entry): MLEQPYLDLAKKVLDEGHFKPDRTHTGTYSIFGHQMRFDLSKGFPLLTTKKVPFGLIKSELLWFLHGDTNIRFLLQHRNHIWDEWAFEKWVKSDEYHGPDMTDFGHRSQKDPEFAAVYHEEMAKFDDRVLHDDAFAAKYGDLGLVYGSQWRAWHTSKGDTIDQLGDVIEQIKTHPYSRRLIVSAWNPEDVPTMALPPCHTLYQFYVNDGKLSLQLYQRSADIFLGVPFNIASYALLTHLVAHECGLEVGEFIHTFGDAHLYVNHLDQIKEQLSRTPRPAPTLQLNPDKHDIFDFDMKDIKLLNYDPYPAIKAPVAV

[3] = Specificity Index, Ki for human thymidylate synthase/Ki for Cryptococcus neoformans thymidylate synthase
Outline: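 Specificity index is Ki of hTS divided by Ki of the pathogen TS (LcTS, EcTS or CnTS). Each enzyme was purified to >95% and assayed spectrophotometrically at 340 nm, 20 °C. Buffer was TES 50 mM pH 7.4 with MgCl2, formaldehyde, EDTA and 2-mercaptoethanol, plus dUMP 100 µM, mTHF 140 µM and enzyme 0.07 µM.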

Thymidylate synthase [4] = biological target: Thymidylate synthase (Homo sapiens, UniProt P04818); experiment: Inhibition of human thymidylate synthase
Chain of Thymidylate synthase (Homo sapiens, UniProt P04818) (P04818 whole entry): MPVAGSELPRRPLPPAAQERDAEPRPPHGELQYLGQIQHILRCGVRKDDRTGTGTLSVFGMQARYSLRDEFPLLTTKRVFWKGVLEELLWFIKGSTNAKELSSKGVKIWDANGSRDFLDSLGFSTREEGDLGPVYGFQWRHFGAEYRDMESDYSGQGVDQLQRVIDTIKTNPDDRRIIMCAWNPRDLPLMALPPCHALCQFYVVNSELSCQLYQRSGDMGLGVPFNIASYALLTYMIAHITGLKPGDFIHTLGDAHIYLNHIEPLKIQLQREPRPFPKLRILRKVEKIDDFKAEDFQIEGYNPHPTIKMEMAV

[5] = Specificity Index, Ki for human thymidylate synthase/Ki for Lactobacillus casei thymidylate synthase
Homo sapiens = species: Homo sapiens; experiment: Selectivity Index, Ki for human dihydrofolate reductase/Ki for human thymidylate synthase
Staphylococcus aureus [6] = experiment: Antibacterial activity against Staphylococcus aureus 341; format: functional
Outline: (§1)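 Wild-type strain panel (18 Gram-positive and Gram-negative strains). Bacteria grown in Mueller-Hinton broth at 37 °C for 24 h. Exponentially growing cultures diluted in sterile liquid medium to a final inoculum of about 1 × 10⁴ CFU/mL, then exposed to increasing compound concentrations. MIC taken as the lowest concentration with no evident bacterial growth.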

[7] = system: Staphylococcus saprophyticus; experiment: Antibacterial activity against Staphylococcus saprophyticus ATCC 15305; format: functional; outline: as §1
Staphylococcus aureus [8] = experiment: Antibacterial activity against Staphylococcus aureus K28; format: functional; outline: as §1
Citrobacter = experiment: Antibacterial activity against Citrobacter 224; format: functional; outline: as §1
Listeria monocytogenes [9] = experiment: Antibacterial activity against Listeria monocytogenes 5; format: functional; outline: as §1
Escherichia coli [10] = experiment: Antibacterial activity against Escherichia coli 256; format: functional; outline: as §1
Listeria monocytogenes [11] = experiment: Antibacterial activity against Listeria monocytogenes 8; format: functional; outline: as §1
Staphylococcus aureus [12] = experiment: Antibacterial activity against Staphylococcus aureus ATCC 29213; format: functional; outline: as §1
Listeria monocytogenes [13] = experiment: Antibacterial activity against Listeria monocytogenes 6; format: functional; outline: as §1
Enterococcus faecalis = experiment: Antibacterial activity against Enterococcus faecalis ATCCC29212; format: functional; outline: as §1
Streptococcus = experiment: Antibacterial activity against Streptococcus 42; format: functional; outline: as §1
Listeria monocytogenes [14] = experiment: Antibacterial activity against Listeria monocytogenes 4; format: functional; outline: as §1
Listeria monocytogenes [15] = experiment: Antibacterial activity against Listeria monocytogenes 3; format: functional; outline: as §1
Listeria monocytogenes [16] = experiment: Antibacterial activity against Listeria monocytogenes 7; format: functional; outline: as §1
Escherichia coli [17] = experiment: Antibacterial activity against Escherichia coli 292; format: functional; outline: as §1
Listeria monocytogenes [18] = experiment: Antibacterial activity against Listeria monocytogenes ATCC 4428; format: functional; outline: as §1
Staphylococcus aureus [19] = experiment: Antibacterial activity against Staphylococcus aureus 343; format: functional; outline: as §1
[20] = system: Staphylococcus haemolyticus; experiment: Antibacterial activity against Staphylococcus haemolyticus ATCC 2997; format: functional; outline: as §1
Vero [21] = experiment: Cytotoxicity against Vero cells measured as percent of cell growth at 3.12 mg/L relative to control by MTT assay; format: functional, Chlorocebus sabaeus
Outline: (§2)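 VERO cells grown in MEM with 5% heat-inactivated (56 °C, 30 min) FCS, penicillin, streptomycin and L-glutamine. Cultures were watched for 2 days and live cells counted. Cells were then exposed to increasing compound concentrations; wells with cells only served as control. After 24 h, mitochondrial dehydrogenase activity was read by MTT. Trypan blue exclusion was also run.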

Vero [22] = experiment: Cytotoxicity against Vero cells measured as percent of cell growth at 50 mg/L relative to control by MTT assay; format: functional, Chlorocebus sabaeus; outline: as §2
Vero [23] = experiment: Cytotoxicity against Vero cells measured as percent of cell growth at 25 mg/L relative to control by MTT assay; format: functional, Chlorocebus sabaeus; outline: as §2
[24] = Specificity Index, Ki for human thymidylate synthase/Ki for Escherichia coli thymidylate synthase
Thymidylate synthase [25] = biological target: Thymidylate synthase (Escherichia coli, UniProt C3SWJ7); experiment: Inhibition of Escherichia coli thymidylate synthase
Chain of Thymidylate synthase (Escherichia coli, UniProt C3SWJ7) (C3SWJ7 whole entry): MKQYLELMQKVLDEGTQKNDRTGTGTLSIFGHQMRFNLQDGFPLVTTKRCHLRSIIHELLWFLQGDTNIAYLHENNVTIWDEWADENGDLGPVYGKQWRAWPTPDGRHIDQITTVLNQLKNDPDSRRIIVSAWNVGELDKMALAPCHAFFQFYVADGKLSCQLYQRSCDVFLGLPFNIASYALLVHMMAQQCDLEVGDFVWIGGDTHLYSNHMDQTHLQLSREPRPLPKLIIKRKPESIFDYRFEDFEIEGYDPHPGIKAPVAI

Vero [26] = experiment: Cytotoxicity against Vero cells measured as percent of cell growth at 6.25 mg/L relative to control by MTT assay; format: functional, Chlorocebus sabaeus; outline: as §2
Vero [27] = experiment: Cytotoxicity against Vero cells measured as percent of cell growth at 12.05 mg/L relative to control by MTT assay; format: functional, Chlorocebus sabaeus; outline: as §2
Vero [28] = experiment: Cytotoxicity against Vero cells measured as percent of cell growth at 1.56 mg/L relative to control by MTT assay; format: functional, Chlorocebus sabaeus; outline: as §2

O=C1OC(c2ccc(O)cc2)(c2ccc(O)cc2)c2ccc3ccccc3c21
Ki (Thymidylate synthase [1]): 0.6 µM | Ki (Dihydrofolate reductase): 35 µM

O=C1OC(c2ccc(O)c(Cl)c2)(c2ccc(O)c(Cl)c2)c2ccc3ccccc3c21
Ki (Thymidylate synthase [1]): 8.1 µM

O=C1OC(c2ccc(O)c(I)c2)(c2ccc(O)c(I)c2)c2cccc3cccc1c23
Ki (Thymidylate synthase [2]): 31 µM | Ratio Ki [3]: > 8 | Ki (Thymidylate synthase [1]): 16 µM | Ki (Thymidylate synthase [4]): > 132 µM | Ratio Ki [5]: > 4 | Ki (Dihydrofolate reductase): 94 µM | Selectivity index (Homo sapiens): < 1

O=C1OC(c2ccc(O)c(F)c2)(c2ccc(O)c(F)c2)c2ccc3ccccc3c21
MIC (Staphylococcus aureus [6]): 25 µg/mL (≈ 61.8 µM) | MIC [7]: 25 µg/mL (≈ 61.8 µM) | MIC (Staphylococcus aureus [8]): 25 µg/mL (≈ 61.8 µM) | Ki (Thymidylate synthase [1]): 3.5 µM | MIC (Citrobacter): > 50 µg/mL | MIC (Listeria monocytogenes [9]): 25 µg/mL (≈ 61.8 µM) | MIC (Escherichia coli [10]): > 50 µg/mL | MIC (Listeria monocytogenes [11]): 25 µg/mL (≈ 61.8 µM) | MIC (Staphylococcus aureus [12]): 25 µg/mL (≈ 61.8 µM) | MIC (Listeria monocytogenes [13]): 25 µg/mL (≈ 61.8 µM) | MIC (Enterococcus faecalis): 25 µg/mL (≈ 61.8 µM) | MIC (Streptococcus): 25 µg/mL (≈ 61.8 µM) | MIC (Listeria monocytogenes [14]): 25 µg/mL (≈ 61.8 µM) | MIC (Listeria monocytogenes [15]): 25 µg/mL (≈ 61.8 µM) | Ki (Dihydrofolate reductase): 109 µM | MIC (Listeria monocytogenes [16]): 25 µg/mL (≈ 61.8 µM) | MIC (Escherichia coli [17]): > 50 µg/mL | MIC (Listeria monocytogenes [18]): 25 µg/mL (≈ 61.8 µM) | MIC (Staphylococcus aureus [19]): 25 µg/mL (≈ 61.8 µM) | MIC [20]: 25 µg/mL (≈ 61.8 µM)

O=C1OC(c2ccc(O)c(F)c2)(c2ccc(O)c(F)c2)c2cccc3cccc1c23
Ki (Dihydrofolate reductase): 42 µM

O=C1OC(c2ccc(O)c(Br)c2)(c2ccc(O)c(Br)c2)c2ccc(Cl)c3cccc1c23
MIC (Staphylococcus aureus [6]): 2.5 µg/mL (≈ 4.46 µM) | Activity (Vero [21]): 95% | Ratio Ki [3]: > 60 | Activity (Vero [22]): 61% | MIC [7]: 1 µg/mL (≈ 1.78 µM) | MIC (Staphylococcus aureus [8]): 2.5 µg/mL (≈ 4.46 µM) | Activity (Vero [23]): 85% | Ki (Thymidylate synthase [1]): 4.1 µM | MIC (Citrobacter): > 25 µg/mL | Ratio Ki [24]: > 60 | MIC (Listeria monocytogenes [9]): 5 µg/mL (≈ 8.92 µM) | MIC (Escherichia coli [10]): > 25 µg/mL | Ki (Thymidylate synthase [25]): 4.1 µM | Activity (Vero [26]): 97% | MIC (Listeria monocytogenes [11]): 5 µg/mL (≈ 8.92 µM) | Ratio Ki [5]: > 306 | MIC (Staphylococcus aureus [12]): 2.5 µg/mL (≈ 4.46 µM) | MIC (Listeria monocytogenes [13]): 2.5 µg/mL (≈ 4.46 µM) | MIC (Enterococcus faecalis): 5 µg/mL (≈ 8.92 µM) | MIC (Streptococcus): 1 µg/mL (≈ 1.78 µM) | MIC (Listeria monocytogenes [14]): 2.5 µg/mL (≈ 4.46 µM) | MIC (Listeria monocytogenes [15]): 5 µg/mL (≈ 8.92 µM) | Ki (Dihydrofolate reductase): 13 µM | Activity (Vero [27]): 97% | MIC (Listeria monocytogenes [16]): 2.5 µg/mL (≈ 4.46 µM) | MIC (Escherichia coli [17]): > 25 µg/mL | Selectivity index (Homo sapiens): < 0.05 | MIC (Listeria monocytogenes [18]): 1 µg/mL (≈ 1.78 µM) | MIC (Staphylococcus aureus [19]): 1 µg/mL (≈ 1.78 µM) | MIC [20]: 5 µg/mL (≈ 8.92 µM) | Activity (Vero [28]): 96%

O=C1OC(c2ccc(O)cc2)(c2ccc(O)cc2)c2c1ccc1ccccc21
Ratio Ki [3]: > 330 | Ki (Thymidylate synthase [1]): 0.4 µM | Ratio Ki [24]: > 30 | Ki (Thymidylate synthase [25]): 4.4 µM | Ki (Thymidylate synthase [4]): > 132 µM | Ratio Ki [5]: > 12 | Selectivity index (Homo sapiens): < 1
